Data published in ChEMBL document CHEMBL1138547, “Synthesis, biological evaluation and 2D-QSAR analysis of benzoxazoles as antimicrobial agents” (2009).
Converted amounts (≈) assume the structure as drawn.

Tests used:
Assay type in all cases: functional
Bacillus subtilis [1] = test: Antimicrobial activity against Bacillus subtilis ATCC 6633 after 24 hrs; settings: for MIC: Bacillus subtilis, ATCC 6633, 24 h
Outline: (§1)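 MIC by twofold serial dilution in Mueller-Hinton broth (MHB); MHB also used to dilute the bacterial suspension. Wells held 10^3 cfu/ml bacteria after inoculation. Controls: 80% DMSO, 20% EtOH, methanol, DMSO, PBS, organism alone and medium alone. Triplicate in each run. MIC taken as the lowest concentration completely inhibiting macroscopic growth.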

Klebsiella pneumoniae [2] = test: Antimicrobial activity against Klebsiella pneumoniae RSHM 574 after 24 hrs; settings: RSHM 574, 24 h; outline: as §1
Bacillus subtilis [3] = test: Antimicrobial activity against ceftriazone-resistant Bacillus subtilis after 24 hrs
Outline: (§2)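 Twofold serial broth dilution in Mueller-Hinton broth. MHB was used both to dilute the bacterial suspension and for the twofold compound dilutions, giving 10^3 cfu/ml bacteria per well after inoculation. Solvent, medium and organism-only wells served as controls. Each organism was run in triplicate.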

Staphylococcus aureus [4] = test: Antimicrobial activity against Staphylococcus aureus ATCC 25923 after 24 hrs; settings: ATCC 25923, 24 h; outline: as §2
Candida albicans [5] = test: Antimicrobial activity against Candida albicans ATCC 10231 after 24 to 48 hrs
Outline: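 Twofold serial dilution following CLSI M27-A. Yeast suspension made at 10^4 cfu/ml by diluting a fresh culture at McFarland 0.5 (10^6 cfu/ml). Inoculated into the diluted compound, incubated at 35 °C in a humid chamber, read after 48 h. Triplicate in each run. MIC is the lowest concentration completely inhibiting macroscopic growth.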

Candida albicans [6] = test: Antimicrobial activity against multidrug-resistant Candida albicans isolates after 24 to 48 hrs
Outline: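 Yeast broth microdilution following CLSI M27-A, with Sabouraud dextrose medium noted for antifungal assays. Fresh cultures at McFarland 0.5 (10^6 cfu/ml) were diluted to 10^4 cfu/ml and inoculated into twofold compound dilutions. Trays were incubated at 35 °C in a humid chamber and read at 48 h, in triplicate. MIC was the lowest concentration giving complete macroscopic growth inhibition.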

Staphylococcus aureus [7] = test: Antimicrobial activity against multidrug-resistant Staphylococcus aureus after 24 hrs; outline: as §2
Escherichia coli [8] = test: Antimicrobial activity against multidrug-resistant Escherichia coli after 24 hrs; outline: as §2
Escherichia coli [9] = test: Antimicrobial activity against Escherichia coli ATCC 25922 after 24 hrs; settings: ATCC 25922, 24 h; outline: as §1
Pseudomonas aeruginosa = test: Antimicrobial activity against Pseudomonas aeruginosa ATCC […] after 24 hrs; outline: as §1
Klebsiella pneumoniae [10] = test: Antimicrobial activity against multidrug-resistant Klebsiella pneumoniae after 24 hrs; outline: as §2

SMILES	log(1/C) (Bacillus subtilis [1])	MIC (Bacillus subtilis [1])	MIC (Klebsiella pneumoniae [2])	MIC (Bacillus subtilis [3])	MIC (Staphylococcus aureus [4])	MIC (Candida albicans [5])	MIC (Candida albicans [6])	MIC (Staphylococcus aureus [7])	MIC (Escherichia coli [8])	MIC (Escherichia coli [9])	MIC (Pseudomonas aeruginosa)	MIC (Klebsiella pneumoniae [10])
COc1ccc(-c2nc3cc(C)ccc3o2)c(OC)c1	4.032											
Cc1ccc2nc(-c3ccccc3F)oc2c1	3.959	25 µg/mL (≈ 110 µM)										
Nc1ccc2oc(-c3ccc(F)cc3)nc2c1	3.96	25 µg/mL (≈ 110 µM)	50 µg/mL (≈ 219 µM)	50 µg/mL (≈ 219 µM)	50 µg/mL (≈ 219 µM)	50 µg/mL (≈ 219 µM)	50 µg/mL (≈ 219 µM)	100 µg/mL (≈ 438 µM)	100 µg/mL (≈ 438 µM)	50 µg/mL (≈ 219 µM)	50 µg/mL (≈ 219 µM)	100 µg/mL (≈ 438 µM)
Nc1ccc2nc(-c3ccc(F)cc3)oc2c1	3.659	50 µg/mL (≈ 219 µM)	50 µg/mL (≈ 219 µM)	50 µg/mL (≈ 219 µM)	100 µg/mL (≈ 438 µM)	50 µg/mL (≈ 219 µM)	50 µg/mL (≈ 219 µM)	100 µg/mL (≈ 438 µM)	100 µg/mL (≈ 438 µM)	50 µg/mL (≈ 219 µM)	50 µg/mL (≈ 219 µM)	100 µg/mL (≈ 438 µM)
O=[N+]([O-])c1ccc2oc(-c3ccccc3)nc2c1	4.284	12.5 µg/mL (≈ 52 µM)	50 µg/mL (≈ 208 µM)	25 µg/mL (≈ 104 µM)	200 µg/mL (≈ 833 µM)	100 µg/mL (≈ 416 µM)	50 µg/mL (≈ 208 µM)	400 µg/mL (≈ 1670 µM)	50 µg/mL (≈ 208 µM)	50 µg/mL (≈ 208 µM)	25 µg/mL (≈ 104 µM)	100 µg/mL (≈ 416 µM)
Cc1ccc(-c2nc3ccc(C)cc3o2)c(C)c1	3.676	50 µg/mL (≈ 211 µM)										
O=[N+]([O-])c1ccc2nc(-c3ccc(Br)cc3)oc2c1	4.407	12.5 µg/mL (≈ 39.2 µM)	50 µg/mL (≈ 157 µM)	50 µg/mL (≈ 157 µM)	100 µg/mL (≈ 313 µM)	100 µg/mL (≈ 313 µM)	50 µg/mL (≈ 157 µM)	400 µg/mL (≈ 1250 µM)	25 µg/mL (≈ 78.3 µM)	50 µg/mL (≈ 157 µM)	50 µg/mL (≈ 157 µM)	100 µg/mL (≈ 313 µM)
Nc1ccc2nc(-c3ccc(Br)cc3)oc2c1	4.063	25 µg/mL (≈ 86.5 µM)	50 µg/mL (≈ 173 µM)	25 µg/mL (≈ 86.5 µM)	100 µg/mL (≈ 346 µM)	100 µg/mL (≈ 346 µM)	50 µg/mL (≈ 173 µM)	100 µg/mL (≈ 346 µM)	50 µg/mL (≈ 173 µM)	50 µg/mL (≈ 173 µM)	50 µg/mL (≈ 173 µM)	100 µg/mL (≈ 346 µM)
Cc1ccc2nc(-c3ccc(Cl)cc3)oc2c1	4.29	12.5 µg/mL (≈ 51.3 µM)										
CO[C@H]1/C=C/O[C@@]2(C)Oc3c(C)c(O)c4c(O)c(c(/C=N/N5CCN(C)CC5)c(O)c4c3C2=O)NC(=O)/C(C)=C\C=C\[C@H](C)[C@H](O)[C@@H](C)[C@@H](O)[C@@H](C)[C@H](OC(C)=O)[C@@H]1C [RIFAMPIN]			16 µg/mL (≈ 19.4 µM)	256 µg/mL (≈ 311 µM)	0.5 µg/mL (≈ 0.608 µM)			8 µg/mL (≈ 9.72 µM)	64 µg/mL (≈ 77.8 µM)	8 µg/mL (≈ 9.72 µM)	32 µg/mL (≈ 38.9 µM)	256 µg/mL (≈ 311 µM)
